What was measured:
[1] = In vivo steady state metabolic clearance of the compound; settings: rat
Cytochrome P450 2C19 = Cytochrome P450 2C19 (Homo sapiens, UniProt P33261); assay: Interaction with human cytochrome P450 isoform 2C19 expressed in baculovirus-insect cells; assay type: ADME
How it was run: (§1)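 Microsomes from baculovirus-insect cells expressing human CYP1A2, 2C9, 2C19, 2D6 or 3A4. Compound serially diluted with an NADPH-regenerating mix (16.3 μM NADP+, 0.83 mM glucose-6-phosphate, 0.83 mM MgCl2, 0.4 U/mL G6PDH). Pre-warmed 10 min at 37 °C, then isoform-specific substrate added in 0.35 M potassium phosphate pH 7.4. Fluorometric read-out; IC50 by nonlinear regression.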

[2] = Total body clearance after administration to rats at a dose of 0.5 mg/kg intravenously; settings: rat, in vivo, iv
[3] = Maximal concentration in rats after 2.5 mg/kg oral dose; assay type: ADME, organism-based; set-up: dose 2.5 mg/kg, route oral; settings: rat, in vivo
Caco-2 = assay: Permeability in the Caco-2 cell; high absorption; assay type: ADME, cell-based; settings: human
How it was run: (§2)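 Caco-2 monolayers on polycarbonate Transwell inserts, 2 h at 37 °C. Apical and basolateral solutions analysed by LC-MS/MS (SRM). Papp = Cb·Vb/(C0·A·t).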

[4] = target: T1, Prostaglandin G/H synthase 1 (Rattus norvegicus) (UniProt Q63921); assay: Percent inhibition against cyclooxygenase-1 at 100 uM in rat blood
T1 sequence (whole entry): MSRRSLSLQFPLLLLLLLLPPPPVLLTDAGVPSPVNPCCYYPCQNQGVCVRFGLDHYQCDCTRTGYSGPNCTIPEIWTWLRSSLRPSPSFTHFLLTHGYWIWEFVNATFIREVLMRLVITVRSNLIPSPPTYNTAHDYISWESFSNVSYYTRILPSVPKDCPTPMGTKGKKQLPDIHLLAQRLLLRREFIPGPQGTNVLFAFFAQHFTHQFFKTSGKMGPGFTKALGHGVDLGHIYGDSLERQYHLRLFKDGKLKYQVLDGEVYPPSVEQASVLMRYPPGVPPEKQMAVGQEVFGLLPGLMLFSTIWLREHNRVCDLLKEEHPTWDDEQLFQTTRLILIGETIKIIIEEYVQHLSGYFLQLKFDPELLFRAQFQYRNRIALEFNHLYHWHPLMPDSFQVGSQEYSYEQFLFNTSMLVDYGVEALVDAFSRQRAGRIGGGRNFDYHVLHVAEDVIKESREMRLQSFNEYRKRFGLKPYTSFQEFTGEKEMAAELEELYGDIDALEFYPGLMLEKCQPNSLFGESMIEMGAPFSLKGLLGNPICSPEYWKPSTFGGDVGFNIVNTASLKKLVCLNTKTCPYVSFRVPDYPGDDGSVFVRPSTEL
How it was run: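 Fresh rat whole blood preincubated 1 h at 37 °C with compound (100 μM) or DMSO (0.3% final). Stimulated 30 min with A23187 calcium ionophore; plasma thromboxane B2 measured by radioimmunoassay.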

[5] = target: T2, Amyloid-beta precursor protein (Homo sapiens, UniProt P05067); settings: at 100 µM
Target sequence in this assay (P05067 whole entry): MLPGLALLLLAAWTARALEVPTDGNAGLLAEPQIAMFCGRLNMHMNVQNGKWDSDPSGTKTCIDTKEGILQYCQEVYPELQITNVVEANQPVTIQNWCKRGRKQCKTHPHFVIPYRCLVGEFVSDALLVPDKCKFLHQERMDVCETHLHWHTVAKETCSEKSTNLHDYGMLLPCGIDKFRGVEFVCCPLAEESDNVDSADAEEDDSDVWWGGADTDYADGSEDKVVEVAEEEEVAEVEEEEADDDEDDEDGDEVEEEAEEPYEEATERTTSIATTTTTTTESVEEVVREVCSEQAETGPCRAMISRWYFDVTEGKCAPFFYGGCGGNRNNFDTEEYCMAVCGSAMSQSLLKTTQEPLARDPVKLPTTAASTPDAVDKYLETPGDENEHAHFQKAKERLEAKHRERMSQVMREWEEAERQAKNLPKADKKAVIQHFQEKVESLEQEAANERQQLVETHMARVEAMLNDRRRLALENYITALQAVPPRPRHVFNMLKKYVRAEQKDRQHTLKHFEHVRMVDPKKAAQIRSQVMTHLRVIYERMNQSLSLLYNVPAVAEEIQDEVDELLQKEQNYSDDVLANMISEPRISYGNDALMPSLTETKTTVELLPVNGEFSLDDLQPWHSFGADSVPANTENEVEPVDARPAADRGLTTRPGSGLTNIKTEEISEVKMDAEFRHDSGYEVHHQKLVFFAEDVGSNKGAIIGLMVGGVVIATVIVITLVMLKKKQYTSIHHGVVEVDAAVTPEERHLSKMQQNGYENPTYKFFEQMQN

[6] = target: T2, Amyloid-beta precursor protein; assay: Inhibitory concentration against beta-amyloid-42 (Abeta42) secretion was evaluated in human neuroglioma cells (H4-APP695NL); assay type: functional, cell-based
How it was run: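 H4-APP695NL human neuroglioma cells (APP695 Swedish K595N/M596L) seeded at 2 × 10^5/well and grown 24 h to confluence. Increasing compound concentrations added overnight; DMSO 1% as vehicle. Supernatant Aβ42 or Aβ40 measured by electrochemiluminescence immunoassay: biotinylated 4G8 plus C-terminus-specific rabbit antibodies, captured on streptavidin beads.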
Target sequence in this assay (P05067 18-770 limits assumed): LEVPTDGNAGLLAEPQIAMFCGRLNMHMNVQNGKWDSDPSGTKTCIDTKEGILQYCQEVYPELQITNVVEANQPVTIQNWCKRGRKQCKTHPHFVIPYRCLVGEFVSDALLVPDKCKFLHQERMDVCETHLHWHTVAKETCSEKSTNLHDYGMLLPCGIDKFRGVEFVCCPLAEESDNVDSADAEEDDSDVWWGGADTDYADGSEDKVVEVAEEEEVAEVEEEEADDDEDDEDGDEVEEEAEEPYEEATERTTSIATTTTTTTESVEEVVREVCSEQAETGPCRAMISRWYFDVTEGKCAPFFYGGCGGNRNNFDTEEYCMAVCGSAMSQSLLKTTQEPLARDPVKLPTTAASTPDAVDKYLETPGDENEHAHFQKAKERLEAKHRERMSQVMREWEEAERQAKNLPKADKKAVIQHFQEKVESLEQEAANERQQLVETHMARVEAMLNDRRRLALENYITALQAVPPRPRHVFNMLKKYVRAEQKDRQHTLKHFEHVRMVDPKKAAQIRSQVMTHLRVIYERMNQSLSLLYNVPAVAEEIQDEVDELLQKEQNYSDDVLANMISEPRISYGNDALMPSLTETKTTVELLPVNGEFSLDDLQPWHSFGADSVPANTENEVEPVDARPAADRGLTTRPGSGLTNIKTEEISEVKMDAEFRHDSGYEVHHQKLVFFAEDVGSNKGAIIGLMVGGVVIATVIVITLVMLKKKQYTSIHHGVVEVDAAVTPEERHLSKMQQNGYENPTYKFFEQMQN

[7] = Elimination phase half-life after administration to rats at a dose of 2.5 mg/kg orally; assay type: ADME, organism-based; set-up: dose 2.5 mg/kg, route oral; settings: rat, in vivo, po
[8] = Absolute oral bioavailability after administration to rats at a dose of 2.5 mg/kg orally; settings: rat, in vivo
[9] = Maximal concentration in rats after 0.5 mg/kg intravenous dose; assay type: ADME, organism-based; set-up: dose 0.5 mg/kg, route intravenous; settings: rat, in vivo
Cytochrome P450 2C9 = Cytochrome P450 2C9 (Homo sapiens, UniProt P11712); assay: Interaction with human cytochrome P450 isoform 2C9 expressed in baculovirus-insect cells; assay type: ADME
Sequence of Cytochrome P450 2C9 (P11712 whole entry, canonical isoform): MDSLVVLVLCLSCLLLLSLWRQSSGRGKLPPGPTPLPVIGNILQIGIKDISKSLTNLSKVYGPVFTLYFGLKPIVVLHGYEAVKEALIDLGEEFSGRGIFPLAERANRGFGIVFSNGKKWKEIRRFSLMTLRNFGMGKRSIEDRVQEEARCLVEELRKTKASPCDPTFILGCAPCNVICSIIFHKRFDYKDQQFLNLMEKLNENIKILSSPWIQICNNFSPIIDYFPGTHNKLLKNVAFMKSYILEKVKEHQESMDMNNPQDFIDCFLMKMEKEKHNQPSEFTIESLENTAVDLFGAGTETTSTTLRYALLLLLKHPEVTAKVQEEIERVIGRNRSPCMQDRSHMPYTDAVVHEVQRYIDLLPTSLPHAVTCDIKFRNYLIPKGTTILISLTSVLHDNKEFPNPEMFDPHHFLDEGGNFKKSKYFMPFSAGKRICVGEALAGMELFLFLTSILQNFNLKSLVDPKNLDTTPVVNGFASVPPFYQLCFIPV
How it was run: as §1

[10] = Area under curve after administration to rats at a dose of 0.5 mg/kg intravenously; assay type: ADME, organism-based; set-up: dose 0.5 mg/kg, route intravenous; settings: rat, in vivo, iv
[11] = Area under curve after administration to rats at a dose of 2.5 mg/kg orally; assay type: ADME, organism-based; set-up: dose 2.5 mg/kg, route oral; settings: rat, in vivo, po
Cytochrome P450 3A4 [12] = target: T3, Cytochrome P450 3A4 (Homo sapiens, UniProt P08684); assay: Inhibition of cytochrome P450 3A4 at 100 uM; activation observed; assay type: ADME
T3 sequence (P08684 whole entry, canonical isoform): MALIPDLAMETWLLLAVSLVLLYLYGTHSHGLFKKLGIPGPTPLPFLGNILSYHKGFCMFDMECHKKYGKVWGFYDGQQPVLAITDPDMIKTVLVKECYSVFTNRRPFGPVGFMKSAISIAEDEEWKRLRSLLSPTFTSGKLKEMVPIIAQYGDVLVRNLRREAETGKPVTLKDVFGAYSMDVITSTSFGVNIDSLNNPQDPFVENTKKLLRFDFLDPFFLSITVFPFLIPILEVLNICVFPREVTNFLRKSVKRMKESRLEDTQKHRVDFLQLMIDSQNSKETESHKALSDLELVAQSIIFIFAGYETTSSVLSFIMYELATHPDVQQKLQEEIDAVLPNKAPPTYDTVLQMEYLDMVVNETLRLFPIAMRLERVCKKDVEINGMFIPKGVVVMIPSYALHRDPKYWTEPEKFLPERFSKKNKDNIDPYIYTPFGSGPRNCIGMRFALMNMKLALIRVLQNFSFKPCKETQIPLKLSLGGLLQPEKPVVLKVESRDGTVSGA
How it was run: (§3)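 Supersome microsomes from baculovirus-insect cells expressing human CYP1A2, 2C9, 2C19, 2D6 or 3A4 were used with isoform-specific fluorogenic substrates. Compounds were serially diluted with an NADP⁺/glucose-6-phosphate regenerating system in 0.35 M potassium phosphate, pH 7.4. Plates were prewarmed 10 min at 37 °C, reactions stopped with acetonitrile/Tris, and fluorescence read. IC50 was obtained by nonlinear regression.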

[13] = Maximal concentration in rats after 0.2 mg/kg intravenous dose; assay type: ADME, organism-based; set-up: dose 0.2 mg/kg, route intravenous; settings: rat, in vivo
[14] = Area under curve after administration to rats at a dose of 0.2 mg/kg intravenously; assay type: ADME, organism-based; set-up: dose 0.2 mg/kg, route intravenous; settings: rat, in vivo, iv
[15] = Time to achieve maximal concentration in rats after 0.5 mg/kg oral dose; assay type: ADME, organism-based; set-up: dose 0.5 mg/kg, route oral; settings: rat, in vivo
[16] = Time to achieve maximal concentration in rats after 0.2 mg/kg intravenous dose; assay type: ADME, organism-based; set-up: dose 0.2 mg/kg, route intravenous; settings: rat, in vivo
[17] = Total body clearance after administration to rats at a dose of 0.2 mg/kg intravenously; assay type: ADME, organism-based; set-up: dose 0.2 mg/kg, route intravenous; settings: rat, in vivo, iv
[18] = Maximal concentration in rats after 0.5 mg/kg oral dose; assay type: ADME, organism-based; set-up: dose 0.5 mg/kg, route oral; settings: rat, in vivo
[19] = Area under curve after administration to rats at a dose of 0.5 mg/kg orally; assay type: ADME, organism-based; set-up: dose 0.5 mg/kg, route oral; settings: rat, in vivo, po
Cytochrome P450 1A2 [20] = target: T4, Cytochrome P450 1A2 (Homo sapiens, UniProt P05177); assay: (§4) Interaction with human cytochrome P450 isoform 1A2 expressed in baculovirus-insect cells; assay type: ADME
T4 sequence (P05177 whole entry): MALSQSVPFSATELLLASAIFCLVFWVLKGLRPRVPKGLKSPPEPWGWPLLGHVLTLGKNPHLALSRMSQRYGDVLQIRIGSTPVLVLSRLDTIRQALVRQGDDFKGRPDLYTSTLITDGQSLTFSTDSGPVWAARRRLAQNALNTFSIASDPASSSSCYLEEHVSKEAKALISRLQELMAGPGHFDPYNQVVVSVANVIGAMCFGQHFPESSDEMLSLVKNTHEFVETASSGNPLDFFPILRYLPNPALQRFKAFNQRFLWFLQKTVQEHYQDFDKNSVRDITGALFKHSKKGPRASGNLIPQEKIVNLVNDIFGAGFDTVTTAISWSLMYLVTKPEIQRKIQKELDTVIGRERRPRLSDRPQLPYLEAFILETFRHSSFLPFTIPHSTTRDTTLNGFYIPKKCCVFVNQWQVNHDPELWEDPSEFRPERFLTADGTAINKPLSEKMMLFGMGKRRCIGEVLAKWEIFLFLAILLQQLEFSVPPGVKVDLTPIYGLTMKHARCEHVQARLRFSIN
How it was run: as §1

[21] = Concentration ratio in cerebrospinal fluid and plasma; LLOQ = lower limit of quantitation; settings: rat
Cytochrome P450 3A4 [22] = target: T3, Cytochrome P450 3A4; assay: (§5) Interaction with human cytochrome P450 isoform 3A4 expressed in baculovirus-insect cells; assay type: ADME
How it was run: as §1

[23] = Intestinal drug absorption was estimated in vitro using human colon adenocarcinoma (Caco-2) cell monolayers; assay type: ADME
How it was run: as §2

[24] = target: T2, Amyloid-beta precursor protein; assay: Concentration required to inhibit A beta 40 peptide 100 uM
Target sequence in this assay (P05067 whole entry): as the sequence (P05067 whole entry) above

[25] = Total body clearance after administration to rats at a dose of 0.5 mg/kg intravenously; assay type: ADME, organism-based; set-up: dose 0.5 mg/kg, route intravenous; settings: rat, in vivo, iv
[26] = Maximum time corresponding to maximum concentration after administration to rats at a dose of 2.5 mg/kg orally; assay type: ADME, organism-based; set-up: dose 2.5 mg/kg, route oral; settings: rat, in vivo, po
[27] = Elimination phase half-life after administration to rats at a dose of 0.5 mg/kg intravenously; assay type: ADME, organism-based; set-up: dose 0.5 mg/kg, route intravenous; settings: rat, in vivo, iv
[28] = Area under curve after administration to rats at adose of 0.5 mg/kg intravenously; assay type: ADME, organism-based; set-up: dose 0.5 mg/kg, route intravenous; settings: rat, in vivo, iv
[29] = Maximum time corresponding to maximum concentration after administration to rats at a dose of 0.5 mg/kg intravenously; assay type: ADME, organism-based; set-up: dose 0.5 mg/kg, route intravenous; settings: rat, in vivo, iv
[30] = Concentration ratio in cerebrospinal fluid and plasma; settings: rat
[31] = target: T2, Amyloid-beta precursor protein; assay: Inhibition of A beta 40 peptide 100 um
Target sequence in this assay (P05067 whole entry): as above

[32] = Area under curve after administration to rats at adose of 2.5 mg/kg orally; assay type: ADME, organism-based; set-up: dose 2.5 mg/kg, route oral; settings: rat, in vivo, po
[33] = Absolute oral bioavailability after administration to rats at a dose of 2.5 mg/kg orally; settings: rat, in vivo; remark: listed apart in the source
Cytochrome P450 1A2 [34] = target: T4, Cytochrome P450 1A2; assay: as §4; assay type: ADME; remark: listed apart in the source
How it was run: as §3

Cytochrome P450 2D6 = Cytochrome P450 2D6 (Homo sapiens, UniProt P10635); assay: Interaction with human cytochrome P450 isoform 2D6 expressed in baculovirus-insect cells; assay type: ADME
Sequence of Cytochrome P450 2D6 (P10635 whole entry, canonical isoform): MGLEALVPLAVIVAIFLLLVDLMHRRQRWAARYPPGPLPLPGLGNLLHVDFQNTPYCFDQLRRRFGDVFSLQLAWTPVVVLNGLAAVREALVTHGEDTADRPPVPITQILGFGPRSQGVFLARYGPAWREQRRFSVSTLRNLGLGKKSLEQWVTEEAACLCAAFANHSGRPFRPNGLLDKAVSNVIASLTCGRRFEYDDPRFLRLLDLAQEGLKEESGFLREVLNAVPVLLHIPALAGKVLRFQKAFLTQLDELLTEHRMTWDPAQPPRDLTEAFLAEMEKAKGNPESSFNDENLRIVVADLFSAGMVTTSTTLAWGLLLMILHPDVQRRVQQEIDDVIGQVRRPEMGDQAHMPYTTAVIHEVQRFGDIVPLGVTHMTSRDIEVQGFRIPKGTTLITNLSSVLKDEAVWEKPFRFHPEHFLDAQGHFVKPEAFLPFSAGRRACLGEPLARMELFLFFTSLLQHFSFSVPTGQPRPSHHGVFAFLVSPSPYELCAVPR
How it was run: as §3

Cytochrome P450 3A4 [35] = target: T3, Cytochrome P450 3A4; assay: as §5; assay type: ADME; remark: listed apart in the source
How it was run: as §3

Sequence of Cytochrome P450 2C19 (P33261 whole entry, canonical isoform): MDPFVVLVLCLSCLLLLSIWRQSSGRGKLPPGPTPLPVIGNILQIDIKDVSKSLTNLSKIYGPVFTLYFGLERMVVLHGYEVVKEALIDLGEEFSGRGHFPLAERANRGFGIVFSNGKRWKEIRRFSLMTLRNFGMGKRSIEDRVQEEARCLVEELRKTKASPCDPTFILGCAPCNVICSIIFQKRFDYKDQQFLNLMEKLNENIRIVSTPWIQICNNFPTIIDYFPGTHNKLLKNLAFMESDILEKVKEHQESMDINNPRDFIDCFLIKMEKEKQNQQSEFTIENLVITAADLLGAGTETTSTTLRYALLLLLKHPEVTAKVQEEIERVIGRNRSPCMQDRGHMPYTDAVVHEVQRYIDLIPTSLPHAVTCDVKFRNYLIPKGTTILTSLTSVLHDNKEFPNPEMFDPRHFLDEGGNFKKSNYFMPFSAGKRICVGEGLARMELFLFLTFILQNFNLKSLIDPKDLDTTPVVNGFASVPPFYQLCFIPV

## O=C(O)C1(c2ccc(-c3ccc(Cl)c(Cl)c3)c(F)c2)CC1
[1]
  Clearance: 1.5 mL/h
Cytochrome P450 2C19
  IC50: 25 µM
[2]
  Clearance: 2.9 mL/h/kg
[3]
  Cmax: 16200 ng/mL
Caco-2
  Absorption: High
[4]
  inhibition: < 1%
[5]
  inhibition: 79%
[6]
  IC50: 41 µM
[7]
  T1/2: 20.7 h
  half-life: 20.7 h
[8]
  bioavailability: 50.2%
[9]
  Cmax: 6100 ng/mL
Cytochrome P450 2C9
  IC50: 38 µM
[10]
  AUC: 173 µg/h/mL
[11]
  AUC: 435 µg/h/mL

## O=C(O)C1(c2ccc(-c3ccc(C4CCCCC4)cc3)c(F)c2)CC1
Cytochrome P450 3A4 [12]
  IC50: 59 µM
[4]
  inhibition: 12%
[5]
  inhibition: 60%

## O=C(O)C1(c2ccc(-c3ccc(OC4CCC(C(F)(F)F)CC4)cc3)c(F)c2)CC1 (stereo not drawn)
[13]
  Cmax: 600 ng/mL
[14]
  AUC: 11 µg/h/mL
[5]
  inhibition: 70%
[15]
  Tmax: 8 h
[16]
  Tmax: 0.25 h
[6]
  IC50: 20 µM
[17]
  Clearance: 18.8 mL/h/kg
[18]
  Cmax: 300 ng/mL
[19]
  AUC: 6 µg/h/mL
Cytochrome P450 2C9
  IC50: 17.7 µM

## CC(C(=O)O)c1ccc(-c2ccc(OC3CCCCC3)cc2)c(F)c1 (stereo not drawn)
Cytochrome P450 1A2 [20]
  Inhibition: > 50%
[1]
  Clearance: 148 mL/h
[21]
  Ratio: Below LLOQ
[4]
  inhibition: 20%
[5]
  inhibition: 76%
Cytochrome P450 3A4 [22]
  Inhibition: > 50%
[6]
  IC50: 41 µM
[23]
  Papp: > 5 ×10⁻⁶ cm/s
[24]
  inhibition: 25%

## O=C(O)C1(c2ccc(-c3ccc(C(F)(F)F)cc3)c(F)c2)CC1
[1]
  Clearance: 0.52 mL/h
[25]
  Clearance: 0.9 mL/h/kg
[26]
  Tmax: 4 h
Cytochrome P450 2C19
  IC50: 71 µM
[3]
  Cmax: 54900 ng/mL
Caco-2
  Absoption: High
[27]
  half-life: 36.2 h
[4]
  inhibition: < 1%
[28]
  AUC: 575 µg/h/mL
[29]
  Tmax: 4.8 min
[30]
  Ratio: 1.8%
[5]
  inhibition: 55%
[6]
  IC50: 111 µM
[7]
  half-life: 32.8 h
[31]
  Inhibition: 22%
[32]
  AUC: 2613 µg/h/mL
[9]
  Cmax: 14400 ng/mL
[33]
  bioavailability: 90.9%

## CC1(C)CC(Oc2ccc(-c3ccc(C4(C(=O)O)CC4)cc3F)cc2)CC(C)(C)C1
Cytochrome P450 1A2 [34]
  IC50: 26 µM
[1]
  Clearance: 134 mL/h
Cytochrome P450 2C19
  IC50: 33 µM
Cytochrome P450 2D6
  IC50: 30 µM
[5]
  inhibition: 97%
[6]
  IC50: 11 µM
Cytochrome P450 3A4 [35]
  IC50: 27 µM
Cytochrome P450 2C9
  IC50: 15 µM
